{
  "source": "ChEMBL document CHEMBL1157775",
  "about": "“Novel hexahydropyrrolo[3,4-c]pyrrole CCR5 antagonists” (Bioorg Med Chem Lett, 2010)",
  "data": [
    {"biological_target": "C-C chemokine receptor type 5 (Homo sapiens, UniProt P51681)", "sequence (P51681 whole entry)": "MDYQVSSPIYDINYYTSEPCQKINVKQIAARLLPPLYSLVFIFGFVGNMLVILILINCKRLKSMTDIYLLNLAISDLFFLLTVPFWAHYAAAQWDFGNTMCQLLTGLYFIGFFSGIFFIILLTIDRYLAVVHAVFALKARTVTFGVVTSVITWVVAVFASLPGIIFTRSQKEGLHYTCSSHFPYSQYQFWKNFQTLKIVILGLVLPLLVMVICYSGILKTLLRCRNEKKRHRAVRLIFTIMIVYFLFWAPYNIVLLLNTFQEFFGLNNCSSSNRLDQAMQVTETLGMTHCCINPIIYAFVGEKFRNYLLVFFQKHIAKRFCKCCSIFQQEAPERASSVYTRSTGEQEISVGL", "assay": "Binding affinity at CCR5 receptor by radiolabeled RANTES binding assay", "conditions": "not given", "units": {"IC50": "nM"}, "values": [
      {"smiles": "Cc1ncnc(C)c1C(=O)N1C[C@H]2CN(CC[C@H](NC(=O)C3CCCC3)c3ccccc3)C[C@H]2C1", "IC50": 14},
      {"smiles": "Cc1cc(=O)[nH]c(C)c1C(=O)N1C[C@H]2CN(CC[C@H](NC(=O)C3CCCC3)c3ccccc3)C[C@H]2C1", "IC50": 30},
      {"smiles": "Cc1ncnc(C)c1C(=O)N1C[C@H]2CN(CC[C@H](NC(=O)CC3CC(F)(F)C3)c3ccccc3)C[C@H]2C1", "IC50": 20},
      {"smiles": "Cc1cc(C#N)nc(C)c1C(=O)N1C[C@H]2CN(CC[C@H](NC(=O)C3CCCC3)c3ccccc3)C[C@H]2C1", "IC50": 12},
      {"smiles": "CC(=O)N1C[C@H]2CN(CC[C@H](NC(=O)C3CCCC3)c3ccccc3)C[C@H]2C1", "IC50": 465},
      {"smiles": "Cc1cccc(Cl)c1C(=O)N1C[C@H]2CN(CC[C@H](NC(=O)C3CCCC3)c3ccccc3)C[C@H]2C1", "IC50": 9},
      {"smiles": "Cc1cccc(C)c1C(=O)N1C[C@H]2CN(CC[C@H](NC(=O)C3CCCC3)c3ccccc3)C[C@H]2C1", "IC50": 6},
      {"smiles": "CC(=O)N[C@@H](CCN1C[C@@H]2CN(C(=O)c3c(C)cccc3C)C[C@@H]2C1)c1ccccc1", "IC50": 15},
      {"smiles": "Cc1cccc(C)c1C(=O)N1C[C@H]2CN(CC[C@H](NC(=O)C(C)C)c3ccccc3)C[C@H]2C1", "IC50": 11},
      {"smiles": "Cc1noc(C)c1C(=O)N1C[C@H]2CN(CC[C@H](NC(=O)C3CCCC3)c3ccccc3)C[C@H]2C1", "IC50": 19},
      {"smiles": "Cc1cccc(C)c1C(=O)N1C[C@H]2CN(CC[C@H](NC(=O)C3CCCCC3)c3ccccc3)C[C@H]2C1", "IC50": 3},
      {"smiles": "Cc1cccc(C)c1C(=O)N1C[C@H]2CN(CC[C@H](NC(=O)C3CCC(F)(F)CC3)c3ccccc3)C[C@H]2C1", "IC50": 4},
      {"smiles": "Cc1cccc(C)c1C(=O)N1C[C@H]2CN(CC[C@H](NC(=O)c3ccccc3)c3ccccc3)C[C@H]2C1", "IC50": 8}
    ]},
    {"tested_on": "not listed separately", "assay": "Intrinsic clearance in human liver microsomes assessed per mg of protein", "format": "ADME, Microsome", "conditions": "not given", "method_in_brief": "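Human liver microsomes. Intrinsic clearance is expressed as µl/min/mg protein.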", "units": {"microsomal CLint": "µL/min/mg"}, "values": [
      {"smiles": "Cc1ncnc(C)c1C(=O)N1C[C@H]2CN(CC[C@H](NC(=O)C3CCCC3)c3ccccc3)C[C@H]2C1", "microsomal CLint": 35},
      {"smiles": "Cc1cc(=O)[nH]c(C)c1C(=O)N1C[C@H]2CN(CC[C@H](NC(=O)C3CCCC3)c3ccccc3)C[C@H]2C1", "microsomal CLint": 25},
      {"smiles": "Cc1ncnc(C)c1C(=O)N1C[C@H]2CN(CC[C@H](NC(=O)CC3CC(F)(F)C3)c3ccccc3)C[C@H]2C1", "microsomal CLint": 60},
      {"smiles": "Cc1cc(C#N)nc(C)c1C(=O)N1C[C@H]2CN(CC[C@H](NC(=O)C3CCCC3)c3ccccc3)C[C@H]2C1", "microsomal CLint": 227},
      {"smiles": "Cc1cccc(Cl)c1C(=O)N1C[C@H]2CN(CC[C@H](NC(=O)C3CCCC3)c3ccccc3)C[C@H]2C1", "microsomal CLint": 264},
      {"smiles": "Cc1cccc(C)c1C(=O)N1C[C@H]2CN(CC[C@H](NC(=O)C3CCCC3)c3ccccc3)C[C@H]2C1", "microsomal CLint": 256}
    ]},
    {"tested_on": "not listed separately", "assay": "Intrinsic clearance in rat liver microsomes assessed per mg of protein", "format": "ADME, Microsome", "conditions": "not given", "method_in_brief": "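Rat liver microsomes. Intrinsic clearance is expressed per mg protein. Values ≥90 µl/min were taken as high clearance.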", "units": {"microsomal CLint": "µL/min/mg"}, "values": [
      {"smiles": "Cc1ncnc(C)c1C(=O)N1C[C@H]2CN(CC[C@H](NC(=O)C3CCCC3)c3ccccc3)C[C@H]2C1", "microsomal CLint": 51},
      {"smiles": "Cc1cc(=O)[nH]c(C)c1C(=O)N1C[C@H]2CN(CC[C@H](NC(=O)C3CCCC3)c3ccccc3)C[C@H]2C1", "microsomal CLint": 25},
      {"smiles": "Cc1ncnc(C)c1C(=O)N1C[C@H]2CN(CC[C@H](NC(=O)CC3CC(F)(F)C3)c3ccccc3)C[C@H]2C1", "microsomal CLint": 61},
      {"smiles": "Cc1cc(C#N)nc(C)c1C(=O)N1C[C@H]2CN(CC[C@H](NC(=O)C3CCCC3)c3ccccc3)C[C@H]2C1", "microsomal CLint": 144},
      {"smiles": "Cc1cccc(C)c1C(=O)N1C[C@H]2CN(CC[C@H](NC(=O)C3CCCC3)c3ccccc3)C[C@H]2C1", "microsomal CLint": 322}
    ]},
    {"tested_on": "not listed separately", "assay": "Permeability from apical to basolateral side of human Caco-2 cells after 21 days", "format": "ADME, cell-based", "conditions": "read-out: permeability", "units": {"Papp A→B": "×10⁻⁶ cm/s"}, "values": [
      {"smiles": "Cc1ncnc(C)c1C(=O)N1C[C@H]2CN(CC[C@H](NC(=O)C3CCCC3)c3ccccc3)C[C@H]2C1", "Papp A→B": 1.3},
      {"smiles": "Cc1cc(=O)[nH]c(C)c1C(=O)N1C[C@H]2CN(CC[C@H](NC(=O)C3CCCC3)c3ccccc3)C[C@H]2C1", "Papp A→B": 0.5},
      {"smiles": "Cc1cc(C#N)nc(C)c1C(=O)N1C[C@H]2CN(CC[C@H](NC(=O)C3CCCC3)c3ccccc3)C[C@H]2C1", "Papp A→B": 3},
      {"smiles": "Cc1cccc(C)c1C(=O)N1C[C@H]2CN(CC[C@H](NC(=O)C3CCCC3)c3ccccc3)C[C@H]2C1", "Papp A→B": 4}
    ]},
    {"tested_on": "not listed separately", "assay": "AUC in rat at 10 mg/kg, po", "format": "ADME, organism-based", "design": "dose 10 mg/kg, route oral", "conditions": "plasma", "method_in_brief": "(§1)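 Rat PK. Single IV dose of 1 mg/kg and oral dose of 10 mg/kg. Oral AUC (ng·h/mL) and %F were derived from the PO arm. Clearance (mL/min/kg) was taken from the IV arm.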", "units": {"AUC": "ng·h/mL"}, "values": [
      {"smiles": "Cc1ncnc(C)c1C(=O)N1C[C@H]2CN(CC[C@H](NC(=O)C3CCCC3)c3ccccc3)C[C@H]2C1", "AUC": 309},
      {"smiles": "Cc1cccc(C)c1C(=O)N1C[C@H]2CN(CC[C@H](NC(=O)C3CCCC3)c3ccccc3)C[C@H]2C1", "AUC": 31}
    ]},
    {"tested_on": "not listed separately", "assay": "Oral bioavailability in rat at 10 mg/kg", "format": "ADME, organism-based", "conditions": "in vivo", "method_in_brief": "as §1", "units": {"bioavailability": "%"}, "values": [
      {"smiles": "Cc1ncnc(C)c1C(=O)N1C[C@H]2CN(CC[C@H](NC(=O)C3CCCC3)c3ccccc3)C[C@H]2C1", "bioavailability": 17},
      {"smiles": "Cc1cccc(C)c1C(=O)N1C[C@H]2CN(CC[C@H](NC(=O)C3CCCC3)c3ccccc3)C[C@H]2C1", "bioavailability": 2.7}
    ]},
    {"tested_on": "not listed separately", "assay": "Clearance in rat at 1 mg/kg, iv", "format": "ADME, organism-based", "design": "dose 1 mg/kg, route intravenous", "conditions": "in vivo", "method_in_brief": "as §1", "units": {"clearance": "mL/min/kg"}, "values": [
      {"smiles": "Cc1ncnc(C)c1C(=O)N1C[C@H]2CN(CC[C@H](NC(=O)C3CCCC3)c3ccccc3)C[C@H]2C1", "clearance": 131},
      {"smiles": "Cc1cccc(C)c1C(=O)N1C[C@H]2CN(CC[C@H](NC(=O)C3CCCC3)c3ccccc3)C[C@H]2C1", "clearance": 134}
    ]},
    {"tested_on": "Human immunodeficiency virus 1", "assay": "Antiviral activity against HIV1 NL4-3 infected in human JC53-BL cells assessed as luciferase activity after 3 days post infection", "format": "functional, organism-based", "conditions": "Human immunodeficiency virus 1, NL4-3, JC53BL, 72 h", "method_in_brief": "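Pseudotyped virus in culture supernatant was harvested after 2 days. It was used to infect JC53-BL reporter cells. Luciferase reporter activity was read 3 days post-infection. IC50 in nM is reported as the mean of two experiments.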", "units": {"IC50": "nM"}, "values": [
      {"smiles": "Cc1cc(=O)[nH]c(C)c1C(=O)N1C[C@H]2CN(CC[C@H](NC(=O)C3CCCC3)c3ccccc3)C[C@H]2C1", "IC50": 6},
      {"smiles": "Cc1ncnc(C)c1C(=O)N1C[C@H]2CN(CC[C@H](NC(=O)CC3CC(F)(F)C3)c3ccccc3)C[C@H]2C1", "IC50": 3},
      {"smiles": "CC(=O)N1C[C@H]2CN(CC[C@H](NC(=O)C3CCCC3)c3ccccc3)C[C@H]2C1", "IC50": "> 1000"},
      {"smiles": "Cc1cccc(Cl)c1C(=O)N1C[C@H]2CN(CC[C@H](NC(=O)C3CCCC3)c3ccccc3)C[C@H]2C1", "IC50": 3},
      {"smiles": "Cc1cccc(C)c1C(=O)N1C[C@H]2CN(CC[C@H](NC(=O)C3CCCC3)c3ccccc3)C[C@H]2C1", "IC50": 7},
      {"smiles": "CC(=O)N[C@@H](CCN1C[C@@H]2CN(C(=O)c3c(C)cccc3C)C[C@@H]2C1)c1ccccc1", "IC50": 132},
      {"smiles": "Cc1cccc(C)c1C(=O)N1C[C@H]2CN(CC[C@H](NC(=O)C(C)C)c3ccccc3)C[C@H]2C1", "IC50": 100},
      {"smiles": "Cc1noc(C)c1C(=O)N1C[C@H]2CN(CC[C@H](NC(=O)C3CCCC3)c3ccccc3)C[C@H]2C1", "IC50": 545},
      {"smiles": "Cc1cccc(C)c1C(=O)N1C[C@H]2CN(CC[C@H](NC(=O)C3CCCCC3)c3ccccc3)C[C@H]2C1", "IC50": 30},
      {"smiles": "Cc1cccc(C)c1C(=O)N1C[C@H]2CN(CC[C@H](NC(=O)C3CCC(F)(F)CC3)c3ccccc3)C[C@H]2C1", "IC50": 9},
      {"smiles": "Cc1cccc(C)c1C(=O)N1C[C@H]2CN(CC[C@H](NC(=O)c3ccccc3)c3ccccc3)C[C@H]2C1", "IC50": 124}
    ]},
    {"tested_on": "Caco-2", "assay": "Efflux ratio of permeability from basolateral to apical over apical to basolateral side in human Caco-2 cells after 21 days", "conditions": "caco-2, 504 h", "values": [
      {"smiles": "Cc1cc(=O)[nH]c(C)c1C(=O)N1C[C@H]2CN(CC[C@H](NC(=O)C3CCCC3)c3ccccc3)C[C@H]2C1", "Ratio": 5},
      {"smiles": "Cc1cccc(C)c1C(=O)N1C[C@H]2CN(CC[C@H](NC(=O)C3CCCC3)c3ccccc3)C[C@H]2C1", "Ratio": 5}
    ]}
  ]
}
